Values after ≈ are worked out from the molar mass of the structure shown.
Experiments:
Staphylococcus aureus [1] = test: Antimicrobial activity against Staphylococcus aureus assessed as fractional Inhibitory concentration index; type: functional
Staphylococcus aureus [2] = test: Antimicrobial activity against Staphylococcus aureus; type: functional
[3] = Inhibition of FPPS (unknown origin)
[4] = Inhibition of Staphylococcus aureus UPPS
How it was run: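 Continuous spectrophotometric assay following UPPS-catalysed condensation of FPP with IPP. Reaction contained 400 µM MESG, 25 µM IPP, 2.5 µM FPP, […] pH 7.5, 0.01% Triton X-100 and 1 mM MgCl2. IC50 from fit of inhibition data to rectangular hyperbolic dose-response function.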

[5] = Binding affinity to DNA dodecamer complex (CGCGAATTCGCG)2 (unknown origin) assessed as change in melting temperature by differential scanning calorimetry
[6] = Inhibition of Staphylococcus aureus UPPS using FPP/IPP as substrate by spectrophotometry
How it was run: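 Continuous spectrophotometric assay following UPPS-catalysed condensation of FPP with IPP. IC50 from fit of inhibition data to rectangular hyperbolic dose-response function.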

[7] = Inhibition of Escherichia coli UPPS using FPP/IPP as substrate by spectrophotometry
Staphylococcus aureus [8] = test: Antimicrobial activity against Staphylococcus aureus Newman after 9 hrs by spectrophotometry; type: functional, organism-based
Escherichia coli = test: Antimicrobial activity against Escherichia coli K-12 after 3 hrs by broth microdilution method; type: functional, organism-based; details: K-12, 3 h

Compound	fractional inhibitory concentration index (FICI) (Staphylococcus aureus [1])	MIC (Staphylococcus aureus [2]) [µg/mL]	IC50 [3] [µM]	IC50 [4] [µM]	ΔTm [5] [°C]	IC50 [6] [µM]	IC50 [7] [µM]	EC50 (Staphylococcus aureus [8]) [µM]	EC50 (Escherichia coli) [µM]
O=C(Nc1cccc(C2=NCCN2)c1)c1ccc(-c2ccc(C(=O)Nc3cccc(C4=NCCN4)c3)cc2)cc1	0.25	0.25 (≈ 0.473 µM)	2	0.1	11				
N=C(N)c1ccc(OCCCCCOc2ccc(C(=N)N)cc2)cc1 [PENTAMIDINE]					2.7	240	400	4.2	12
CCCCCCOc1cccc(NC(=O)c2ccc(-c3ccc(C(=O)Nc4cccc(C5=NCCN5)c4)cc3)cc2)c1					0.7	8.9	25	280	> 1500
O=C(Nc1cccc(O[C@@H]2O[C@H](CO)[C@@H](O)[C@H](O)[C@H]2O)c1)c1ccc(-c2ccc(C(=O)Nc3cccc(C4=NCCN4)c3)cc2)cc1					5.8	530	380	570	> 1500
c1cc2cc(-c3ccc(-c4cc5ccc(C6=NCCN6)cc5[nH]4)cc3)[nH]c2cc1C1=NCCN1					16	1.7	0.36	0.029	0.33
NCCc1cc(Br)cc(C#Cc2cccc(C#Cc3cc(Br)cc(CCN)c3)c2)c1					-0.1	1.4	6.1	7.6	0.97
c1cc2cc(-c3ccc(-c4cc5ccc(C6=NCCCN6)cc5[nH]4)cc3)[nH]c2cc1C1=NCCCN1					24	0.47	0.68	0.028	0.24
O=C(Nc1ccc(C2=NCCN2)cc1)c1ccc(C(=O)Nc2ccc(C3=NCCN3)cc2)c([N+](=O)[O-])c1					3.9	4.9	4.8	28	14
OC[C@H]1O[C@@H](Oc2cccc(C#Cc3ccc(C#Cc4cccc(C5=NCCN5)c4)cc3)c2)[C@H](O)[C@@H](O)[C@@H]1O					-1.2	5.6	14	380	900
Cn1cc(NC(=O)c2cc(NC(=O)CNC(=N)N)cn2C)cc1C(=O)NCCC(=N)N [NETROPSIN]					16	1000	1400	11	570
S=C(Nc1cccc(C2=NCCN2)c1)c1ccc(-c2ccc(C(=S)Nc3cccc(C4=NCCN4)c3)cc2)cc1					7.1	3.5	9.2	3	58
O=C(Nc1cccc(C2=NCCCN2)c1)c1ccc(-c2ccc(C(=O)Nc3cccc(C4=NCCCN4)c3)cc2)cc1					10	4.5	5.5	0.23	0.66
O=P(O)(O)C(O)(Cc1cccc(-c2cccc(NS(=O)(=O)c3cccc(S(=O)(=O)Nc4cccc(-c5cccc(CC(O)(P(=O)(O)O)P(=O)(O)O)c5)c4)c3)c2)c1)P(=O)(O)O					-1	0.39	0.36	100	> 1500
O=C(Nc1cccc(Oc2ccccc2)c1)c1ccc(-c2ccc(C(=O)Nc3cccc(C4=NCCN4)c3)cc2)cc1					0.6	5.7	11	10	> 1500
COc1cccc(NC(=O)c2ccc(-c3ccc(C(=O)Nc4cccc(C5=NCCN5)c4)cc3)cc2)c1					5.2	2.1	9.4	7.7	570
C(=C\c1cc2ccc(C3=NCCN3)cc2[nH]1)/c1cc2ccc(C3=NCCN3)cc2[nH]1					20	5.1	12	0.11	1.2

— ChEMBL document CHEMBL3407437, “Antibacterial drug leads: DNA and enzyme multitargeting” (J Med Chem, 2015)
